Published values of several laboratories.
Cell line: MCF7
Observed: cell growth or viability

| Compound | test | setting | IC50 [µM] |
| --- | --- | --- | --- |
| COc1cc2ncnc(Nc3ccc(F)c(Cl)c3)c2cc1NC(=O)N/N=C/c1cccn1CCCN(C)C | MTT | 72 h | 1.26 |
| Cc1ccc2c(Br)cc(Br)c(O)c2n1 | MTT | 48 h | > 150 |
| C=CCn1c(-c2ccc([N+](=O)[O-])cc2)nc2ccc(C)cc21 | MTT |  | 71.1 |
| COc1cccc2c1C(=O)c1c(O)c3c(c(O)c1C2=O)C[C@@](O)(C(=O)CO)C[C@@H]3O[C@H]1C[C@H](N)[C@H](O)[C@H](C)O1 | SRB |  | 0.18 |
| O=C(/N=C1\SCC(=O)N1C1CCCCC1)c1ccc2ccccc2c1 |  | 48 h | 7.96 |
| CSc1nc(/N=C/c2cc(Br)ccc2O)n(-c2ccc(C(=O)O)cc2)n1 | MTT |  | 31.3 |
| CCOc1ccc(-c2nc3ccccc3n2Cc2ccccc2)cc1 | MTT |  | 40.1 |
| CC(=O)O[C@H]1C(=O)[C@@]2(C)[C@H]([C@H](OC(=O)c3ccccc3)[C@]3(O)C[C@H](OC(=O)[C@H](O)[C@@H](NC(=O)c4ccccc4)c4ccccc4)C(C)=C1C3(C)C)[C@]1(OC(C)=O)CO[C@@H]1C[C@@H]2O |  | 72 h | 0.011 |
| COc1ccc(-c2ccc3ncnc(Nc4cccc(C(F)(F)F)c4)c3c2)cc1 | MTT | 24 h | 11.7 |
| CN(C)CCn1cccc1/C=N/NC(=O)Nc1cc2c(Nc3ccc(F)c(Cl)c3)ncnc2cc1O[C@H]1CCOC1 | MTT | 72 h | 4.82 |
| CS(=O)(=O)c1ccc(-n2cc(/C=N/N=c3\[nH]c(-c4ccc([N+](=O)[O-])cc4)cs3)c(-c3ccc([N+](=O)[O-])cc3)n2)cc1 | MTT | 48 h | 10.1 |
| CC(=O)O[C@H]1C(=O)[C@@]2(C)[C@H]([C@H](OC(=O)c3ccccc3)[C@]3(O)C[C@H](OC(=O)[C@H](O)[C@@H](NC(=O)c4ccccc4)c4ccccc4)C(C)=C1C3(C)C)[C@]1(OC(C)=O)CO[C@@H]1C[C@@H]2O | MTT | 48 h | 2.35 |
| c1ccc2cc(-c3nnc(NC4CCCCC4)[nH]3)ccc2c1 |  | 48 h | 1.75 |
| Oc1c(Br)cc(Br)c2cccnc12 | MTT | 48 h | > 100 |
| COc1cc2ncnc(Nc3ccc(F)c(Cl)c3)c2cc1NC(=O)N/N=C/c1cccn1CCN(C)C | MTT | 72 h | 3.21 |
| CCn1c(=N)c(C(=O)NCCOC)cc2c(=O)n3ccccc3nc21 | MTT | 72 h | > 100 |
| O=[N+]([O-])c1ccc(-c2csc(Nc3ccc4c(O)ncnc4c3)n2)cc1 | MTT |  | 3.09 |
| COc1cccc2c1C(=O)c1c(O)c3c(c(O)c1C2=O)C[C@@](O)(C(=O)CO)C[C@@H]3O[C@H]1C[C@H](N)[C@H](O)[C@H](C)O1 | MTT | 48 h | 3.1 |
| c1cc2c(cc1CNCC1CCNCC1)OCO2 | MTT | 72 h | > 100 |
| Cc1ccc2nc(-c3ccc(F)cc3)n(Cc3ccccc3)c2c1 | MTT |  | 43.1 |
| O=C(NC(=S)NCCCNC(=S)NC(=O)c1ccc2ccccc2c1)c1ccc2ccccc2c1 |  | 48 h | 1.12 |
| Cc1cc(=O)[nH]c(=O)n1Cc1cn(-c2c3ccccc3nc3ccccc23)nn1 | MTT |  | 2.7 |
| Nc1ccc(-c2csc(Nc3ccc4c(O)ncnc4c3)n2)cc1 | MTT |  | 8.29 |
| O=C(/N=c1\scc(-c2ccccc2)n1C1CCCCC1)c1ccc2ccccc2c1 |  | 48 h | 17.3 |

| Compound | test | setting | IC50 [µM] |
| --- | --- | --- | --- |
| C[C@H]1O[C@@H](n2cc(F)c(=O)[nH]c2=O)[C@H](O)[C@@H]1O | CCK-8 | 48 h | > 50 |
| O=C1Nc2c(C(F)(F)F)cccc2C1(c1ccc(OC(F)(F)F)cc1)c1c(F)cc(O)cc1F (stereo not drawn) | resazurin | 24 h | 0.549 |
| COc1cc2ncnc(Nc3ccc(F)c(Cl)c3)c2cc1NC(=O)N/N=C/c1cccn1CCCN1CCCCC1 | MTT | 72 h | 2.81 |
| Oc1cccc(Nc2ccc3ncnc(Nc4cccc(C(F)(F)F)c4)c3c2)c1 | MTT | 24 h | 20.5 |
| Cc1ccc2nc(-c3cccc(O)c3)[nH]c2c1 | MTT | 48 h | > 100 |
| FC(F)(F)c1cccc(Nc2ncnc3ccc(-c4ccc(Cl)cc4)cc23)c1 | MTT | 24 h | 12.3 |
| O=c1[nH]cc(F)c(=O)[nH]1 | WST-1 | 48 h | 3.1 |
| CN(C)C/C=C/C(=O)Nc1cc2c(Nc3ccc(F)c(Cl)c3)ncnc2cc1O[C@H]1CCOC1 | MTT | 72 h | 1.8 |
| c1ccc2[nH]c(-c3ccc4c(c3)OCO4)nc2c1 | MTT | 48 h | > 100 |
| O=C1C[C@@H](c2ccc(O)cc2)Oc2cc(O)cc(O)c21 | MTT | 48 h | 4.75 |
| COc1cc2c(Nc3ccc(NC(=O)c4ccccc4)cc3)ncnc2cc1OCCCN1CCOCC1 | MTS | 72 h | 0.8 |
| Cc1ccc2nc(-c3ccc([N+](=O)[O-])cc3)n(Cc3ccccc3Cl)c2c1 | MTT |  | 20.2 |
| COc1ccc(C(=O)O[C@@H]2CN3Cc4c(cc5c(c4OC)OCO5)[C@@]24C=C[C@H](OC)C[C@@H]34)cc1OC | WST-1 |  | 4.9 |
| O=[N+]([O-])c1ccc(S(=O)(=O)NN=Cc2cn(CCN3CCOCC3)c3ccccc23)cc1 | MTT | 48 h | 82 |
| COc1cc2ncnc(Nc3ccc(F)c(Cl)c3)c2cc1NC(=O)N/N=C/c1cccn1CCCN1CCCC1 | MTT | 72 h | 1.33 |
| Cc1ccc(O)c(/C=N/c2nc(Oc3ccccc3)nn2-c2ccc(C(=O)O)cc2)c1 | MTT |  | 30.3 |
| COc1ccc(-c2nn(-c3ccc(S(C)(=O)=O)cc3)cc2C=N/N=c2\[nH]c(-c3ccc([N+](=O)[O-])cc3)cs2)cc1 | MTT | 48 h | 2.15 |
| Cc1ccc(S(=O)(=O)NN=Cc2cn(CCN3CCOCC3)c3ccccc23)cc1 | MTT | 48 h | 61.1 |
| Oc1ccccc1-c1nc2ccccc2[nH]1 | MTT | 48 h | > 100 |
| O=c1cc(-c2ccc(O)c(O)c2)oc2cc(O)cc(O)c12 | WST-1 | 48 h | 13.4 |
| O=C(N/N=C/c1cccn1CCCN1CCCCC1)Nc1cc2c(Nc3ccc(F)c(Cl)c3)ncnc2cc1O[C@H]1CCOC1 | MTT | 72 h | 1.32 |
| O=S(=O)(NN=Cc1cn(CCN2CCOCC2)c2ccccc12)c1ccc(Cl)cc1 | MTT | 48 h | 13.2 |
| O=C(N/N=C/c1cccn1CCN1CCOCC1)Nc1cc2c(Nc3ccc(F)c(Cl)c3)ncnc2cc1O[C@H]1CCOC1 | MTT | 72 h | 2.13 |
| CSc1nc(/N=C/c2cc(C)ccc2O)n(-c2ccc(C(=O)O)cc2)n1 | MTT |  | 23.9 |
